How the values were obtained:
Format in all cases: functional
[1] = test system: SK-MEL-2; assay: Cytotoxicity against human SK-MEL-2 cells
Outline: (§1)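 Tested in a 60-cell-line human tumor panel screen; the read-out is growth inhibition, reported as GI50 for each cell line.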

[2] = test system: SK-MEL-5; assay: Cytotoxicity against human SK-MEL-5 cells; outline: as §1
[3] = Cytotoxicity against human UACC257 cells
Outline: (§2)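 Cell line run as part of the 60-cell-line screening panel; growth inhibition was reported as a GI50 for each line.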

[4] = Cytotoxicity against human UACC62 cells; outline: as §2
[5] = Cytotoxicity against human OVCAR3 cells; outline: as §1
[6] = Cytotoxicity against human OVCAR5 cells; outline: as §1
[7] = Cytotoxicity against human OVCAR8 cells; outline: as §1
[8] = Cytotoxicity against human NCI-ADR-RES cells; outline: as §1
[9] = test system: SK-OV-3; assay: Cytotoxicity against human SKOV3 cells; outline: as §1
[10] = test system: 786-0; assay: Cytotoxicity against human 786-0 cells; outline: as §1
[11] = test system: A498; assay: Cytotoxicity against human A498 cells; outline: as §1
[12] = test system: ACHN; assay: Cytotoxicity against human ACHN cells; outline: as §1
[13] = test system: RXF 393; assay: Cytotoxicity against human RXF393 cells; outline: as §1
[14] = test system: SN12C; assay: Cytotoxicity against human SN12C cells; outline: as §1
[15] = Cytotoxicity against human UO31 cells; outline: as §2
[16] = test system: PC-3; assay: Cytotoxicity against human PC3 cells; outline: as §1
[17] = test system: DU-145; assay: Cytotoxicity against human DU145 cells; outline: as §1
[18] = test system: MCF7; assay: Cytotoxicity against human MCF7 cells; outline: as §1
[19] = test system: MDA-MB-231; assay: Cytotoxicity against human MDA-MB-231 cells; outline: as §1
[20] = test system: BT-549; assay: Cytotoxicity against human BT549 cells; outline: as §1
[21] = test system: T47D; assay: Cytotoxicity against human T47D cells; outline: as §2
[22] = test system: MDA-MB-468; assay: Cytotoxicity against human MDA-MB-468 cells; outline: as §1
[23] = read-out: pLC50 (the source's name) (converted)

SMILES: COc1cc(/C=C/c2cc(OC)c3cc[nH]c3c2)cc2c1O[C@]1(C)CC[C@@H](O)C(C)(C)[C@H]1C2
- GI50 [1]: 0.309 µM
- CC50 [1, 23]: > 100 µM
- TGI ([1]; read-out: pTGI (converted)): 1.74 µM
- GI50 [2]: 0.178 µM
- CC50 [2, 23]: 0.708 µM
- TGI ([2]; read-out: pTGI (converted)): 0.355 µM
- GI50 ([3]; UACC-257): 0.295 µM
- TGI ([3]; UACC-257, read-out: pTGI (converted)): 0.759 µM
- GI50 ([4]; UACC-62): 0.162 µM
- CC50 ([4]; UACC-62, read-out: pLC50 (the source's name) (converted)): 0.955 µM
- TGI ([4]; UACC-62, read-out: pTGI (converted)): 0.398 µM
- GI50 ([5]; OVCAR-3): 1.2 µM
- CC50 ([5]; OVCAR-3, read-out: pLC50 (the source's name) (converted)): 10 µM
- TGI ([5]; OVCAR-3, read-out: pTGI (converted)): 3.16 µM
- GI50 ([6]; OVCAR-5): 1 µM
- CC50 ([6]; OVCAR-5, read-out: pLC50 (the source's name) (converted)): > 100 µM
- TGI ([6]; OVCAR-5, read-out: pTGI (converted)): 6.03 µM
- GI50 ([7]; OVCAR-8): 3.63 µM
- CC50 ([7]; OVCAR-8, read-out: pLC50 (the source's name) (converted)): > 100 µM
- TGI ([7]; OVCAR-8, read-out: pTGI (converted)): 25.1 µM
- GI50 [8]: 2.09 µM
- CC50 [8, 23]: > 100 µM
- TGI ([8]; read-out: pTGI (converted)): 20 µM
- GI50 [9]: 0.339 µM
- TGI ([9]; read-out: pTGI (converted)): 1.29 µM
- GI50 [10]: 0.0724 µM
- LC50 (concentration killing 50% of cells) [10]: 3.02 µM
- TGI ([10]; read-out: pTGI (converted)): 0.468 µM
- GI50 [11]: 0.245 µM
- TGI ([11]; read-out: pTGI (converted)): 0.813 µM
- GI50 [12]: 0.575 µM
- LC50 (concentration killing 50% of cells) [12]: > 100 µM
- TGI ([12]; read-out: pTGI (converted)): 6.92 µM
- GI50 [13]: 0.024 µM
- LC50 [13]: 0.316 µM
- TGI ([13]; read-out: pTGI (converted)): 0.0603 µM
- GI50 [14]: 6.17 µM
- LC50 [14]: > 100 µM
- TGI ([14]; read-out: pTGI (converted)): 51.3 µM
- GI50 ([15]; UO-31): 0.186 µM
- LC50 ([15]; UO-31): > 100 µM
- TGI ([15]; UO-31, read-out: pTGI (converted)): 0.977 µM
- GI50 [16]: 0.191 µM
- LC50 [16]: > 100 µM
- TGI ([16]; read-out: pTGI (converted)): 1.78 µM
- GI50 [17]: 1.07 µM
- LC50 (50% lethal concentration) [17]: > 100 µM
- TGI ([17]; read-out: pTGI (converted)): 4.37 µM
- GI50 [18]: 0.389 µM
- LC50 [18]: > 100 µM
- TGI ([18]; read-out: pTGI (converted)): 2 µM
- GI50 [19]: 0.851 µM
- LC50 [19]: > 100 µM
- TGI ([19]; read-out: pTGI (converted)): 4.57 µM
- GI50 [20]: 0.229 µM
- CC50 [20, 23]: > 100 µM
- TGI ([20]; read-out: pTGI (converted)): 3.09 µM
- GI50 [21]: 2.82 µM
- CC50 [21, 23]: > 100 µM
- TGI ([21]; read-out: pTGI (converted)): 50.1 µM
- GI50 [22]: 0.631 µM
- LC50 [22]: > 100 µM
- TGI ([22]; read-out: pTGI (converted)): 4.47 µM
